Source: PubChem (several laboratories)
HSF1 activator = HSF-1 activators, primary screen, NIH3T3-HGL cells, MG132 stress, luminescence, single point. NIH3T3-HGL HSF-1 luciferase reporter, 8 h; 100% = twice DMSO control signal. activation, % at 9 µM. hit rate 1.7% among 300,000;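 active = mean replicate activation of at least 50% with a set share of replicates each reaching 50%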;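 also: 0% = median of the neutral control wells and 100% = twice that signal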
HSF1 inh = HSF1 inhibitors in luciferase reporter cells, primary screen, cell-based, NIH3T3, luminescence | NIH3T3-HGL HSE-luciferase, MG132-induced, luminescence 8 h; hits give low values | activity change, negative = inhibition, % at 7.5 µM (by protocol) | hit rate 0.77% among 300,000;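 active = more than half of replicate wells show activity change below -50%, luminescence cut by over half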;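 also: luciferase reports HSF-1 transcriptional activity via heat shock element; 0% = median of DMSO wells and -100% = zero luminescence signal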
Hep lipid drop = inhibitors of hepatocyte lipid droplet formation, primary screen, imaging, high-throughput imaging, BODIPY stain; AML12 mouse hepatocytes, oleate lipid droplets; inhibition, % at 6.5 µM; hit rate 0.4% among 240,000; AID 1656, 2009;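 active = lipid droplet intensity inhibited by at least 50%, with more than 500 cells counted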
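Material – AML12 mouse liver cells · Also added – oleate loading, 100 µM · Compound dosing – 6.5 µM single-point dosing · Times – overnight treatment with compound plus oleate · Measured by – fluorescence imaging, 20x objective, two fields per well · Read-out – percent inhibition of filter-corrected integrated lipid droplet intensity per well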
PHOSPHO1 inh = PubChem AID 1565 | inhibition, % at 13.3 µM | hit rate 1.1% among 290,000 | recombinant PHOSPHO1, absorbance phosphatase assay | Phosphoethanolamine/phosphocholine phosphatase (Homo sapiens), Q8TCT1; in the data active = inhibition above about 60%
Target sequence (Q8TCT1 whole entry, looked up): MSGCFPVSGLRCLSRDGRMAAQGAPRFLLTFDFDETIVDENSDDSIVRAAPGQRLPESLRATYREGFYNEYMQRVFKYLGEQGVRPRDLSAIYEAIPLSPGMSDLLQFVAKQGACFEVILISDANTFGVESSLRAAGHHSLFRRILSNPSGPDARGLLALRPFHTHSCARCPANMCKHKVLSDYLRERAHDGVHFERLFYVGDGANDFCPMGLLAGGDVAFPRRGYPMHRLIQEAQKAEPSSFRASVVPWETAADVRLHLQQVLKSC
CHT allo act = CHT positive allosteric modulators, primary screen, cell-based, membrane potential dye, choline EC20. High affinity choline transporter 1 (Homo sapiens), Q9GZV3. CHT-expressing cells; hits give high values; LV-AA mutant CHT in HEK293 cells. B-score at 10 µM. hit rate 0.49% among 310,000. AID 488977, 2010;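 active = initial fluorescence not abnormally high and integrated response B-score, plate-corrected, over 3 SD above library mean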
CHT inh = inhibitors of human choline transporter CHT. High affinity choline transporter 1 (Homo sapiens), Q9GZV3. CHT-expressing cells, membrane potential dye, choline response; hits give low values. B-score at 10 µM. hit rate 0.86% among 310,000. AID 488975, 2010;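 active = B-score over 3 SD under the library average, and starting fluorescence ratio not unusually high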;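 also: choline stimulus applied at its EC90 after an EC20 pre-addition; B-score computed on integrated fluorescence ratio after choline addition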
CHT act confirm = CHT activators, confirmation, cell-based, membrane potential dye, duplicate | hit rate 91% among 2,500 | activation, % at 10 µM | shares compounds with CHT allo act | CHT-expressing cells, membrane potential dye fluorescence (FDSS); % of choline EC20–EC90 response window; HEK293 expressing CHT LV-AA mutant; choline added at its EC20;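 active = primary screen active, with duplicate mean activation above negative control mean plus 3 SD, cut at about 11% in these data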
HEK293 MP dye = membrane potential response in parental HEK293 cells, counter-screen for CHT activator project, cell-based, membrane potential dye | shares compounds with CHT allo act | membrane potential dye fluorescence (FDSS); measured after EC20 choline addition | ratio readout change at 10 µM, hits read low | hit rate 62% among 2,500 | AID 623908, 2012;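 active = duplicate-averaged ratio beyond 3 SD from buffer wells, up or down, though filed actives are nearly all decreases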
The depositor's hits bear a star; i = inactive; ? = inconclusive; nt = no result shown. A selection: hits, their analogues and other compounds. The true share with any hit is near 4.9%.

SMILES | HSF1 activator | HSF1 inh | Hep lipid drop | PHOSPHO1 inh | CHT allo act | CHT inh | CHT act confirm | HEK293 MP dye
COc1cc2oc3cc(C)oc(=O)c3c2cc1OC | 5 | -1 | 7 | 30 | i | i | nt | nt
N#C/C(=C\c1ccncc1)c1ccccn1 | 22 | -1 | -5 | -47 | i | i | nt | nt
CCN(CC)CCNC1=NCCn2c1cc1cc(OC)ccc12 | -5 | -3 | 31 | 4 | 8.2* | i | 60* | -51*
Cc1nc2ccc(Cc3ccc4nc(C)[nH]c4c3)cc2[nH]1 | -3 | -7 | -6 | 13 | 7.5* | i | 59* | -54*
Cn1c(=O)n(C)c2cc(/C=N/n3cnnc3)ccc21 | 6 | -3 | nt | -25 | 8.7* | i | 70* | -69*
CNC(=O)/C(C#N)=C/c1c(N2CCN(C)CC2)nc2c(C)cccn2c1=O | 6 | -1 | -2 | 20 | i | i | 58* | -56*
N#C/C(=C\c1c(N2CCOCC2)nc2ccccn2c1=O)C(=O)NC1CCS(=O)(=O)C1 (configuration not stated) | -10 | -5 | 15 | 8 | 9.6* | i | 10* | -54*
O=c1/c(=C/c2ccc(O)cc2)sc2nc3cc(Br)cnc3n12 | 39 | 21 | 2 | -122 | i | i | nt | nt
COc1ccc2c(c1)c1ncn(CCN3CCCC3)c(=O)c1n2C | 43 | 0 | nt | 0 | 6.5* | i | 45* | -24*
COc1ccc(CC(=O)OCC(=O)NCc2ccco2)cc1 | -2 | -1 | nt | nt | 7* | i | -6 | i
CCOC(=O)c1oc2ccc(CNCCO)c(Cl)c2c1C | -48 | ? | nt | 6 | 8.3* | i | 37* | -29*
CCN1C(=NCc2cccc(Cl)c2)N[C@@H](c2cccc(F)c2)C(C(=O)OC)=C1C | 11 | 0 | -5 | -41 | i | i | 1 | i
COc1ccc(CCNCc2ccccc2N2CCCC2)cc1 | -7 | -2 | -35 | 28 | i | i | nt | nt
CCOC(=O)C[C@H]1c2cc(C(F)(F)F)ccc2S(=O)(=O)N1Cc1ccccc1 | 17 | -2 | nt | nt | i | i | 7 | i
Cc1ccc(C2C=C(c3ccccc3OC(F)F)Nc3ncnn32)cc1 (configuration not stated) | 15 | 5 | -4 | -14 | i | i | nt | nt
CCCC(C(=O)NC1CCCCC1)N(Cc1ccco1)C(=O)CNS(=O)(=O)c1ccccc1 (configuration not stated) | -5 | 2 | -1 | 12 | 8.4* | i | 33* | i
COc1ccc(S(=O)(=O)N2CCCCCC2)cc1C(=O)N1CCCC(C(F)(F)F)C1 (configuration not stated) | 2 | 1 | nt | nt | 10* | i | 15* | i
COc1cc2nc(CN(CCC(C)C)Cc3nc4cc(OC)c(OC)cc4c(=O)[nH]3)[nH]c(=O)c2cc1OC | 20 | 10 | nt | 31 | i | i | nt | nt
CN1CCN(c2nc3c(c(=O)[nH]c(=O)n3C)n2CCCSc2nnnn2-c2ccccc2)CC1 | 14 | -4 | 0 | 26 | 6.6* | i | 47* | -49*
CCOC(=O)c1c(NC(=O)CSc2nc3ccccc3o2)sc(C(C)=O)c1C | 8 | 4 | 8 | 0 | 9.1* | i | 12* | i
CC(C)Cc1nc2ccccc2[nH]1 | -2 | 5 | 10 | 24 | i | i | nt | nt
Cc1cccc2c(=O)cc(C)n(CC(=O)N3CCCCC3)c12 | -4 | -9 | nt | 25 | 7.6* | i | 62* | -70*
O=C(Nc1ccccn1)C1CCN(c2ncnc3c2nc2n3CCCCC2)CC1 | -14 | -7 | -2 | 30 | i | i | nt | nt
Cc1cc(-c2ccccc2)c2c(=O)n(-c3ccccc3)[nH]c2n1 | 2 | -2 | nt | 24 | i | i | nt | nt
CC(=O)c1cnc(Nc2nc(C)c3ccccc3n2)nc1C | -9 | -2 | 2 | -8 | i | i | 44* | -45*
SMILES | HSF1 activator | HSF1 inh | Hep lipid drop | PHOSPHO1 inh | CHT allo act | CHT inh | CHT act confirm | HEK293 MP dye
Cc1cc(-c2nnc(SCC(=O)Nc3cccc(C)c3C)n2N)n[nH]1 | 4 | 0 | -2 | 28 | i | i | nt | nt
COc1ccsc1C(=O)Nc1ccc(F)cc1F | 0 | -4 | 5 | 8 | i | i | nt | nt
O=c1oc2ccccc2cc1-c1cn2cccnc2n1 | 34 | 14 | 8 | -7 | i | i | 20* | -33*
CCOC(=O)CC(=O)CSc1ccc2nnc(-c3cccc(F)c3)n2n1 | 33 | 15 | nt | 44 | i | i | nt | nt
COc1cc(S(=O)(=O)N2CCOCC2)ccc1NC(=O)CSc1n[nH]c(=O)[nH]c1=O | 6 | -4 | 7 | 4 | i | i | nt | nt
Cc1c(CCOC(=O)CC23CC4CC(CC(C4)C2)C3)sc[n+]1CC(=O)c1ccccc1 | 10 | 11 | 8 | 9 | i | i | 45* | i
Cc1sc2nc(SCc3ccc(C(=O)O)cc3)n(Cc3ccco3)c(=O)c2c1C | -5 | -4 | -5 | -98 | 6.7* | i | 32* | i
CCCc1n(CC)c2ccccc2[n+]1CC(O)COC1CCCCC1 (configuration not stated) | 2 | -6 | -41 | -8 | 7* | i | 40* | i
CC1CCN(C(=S)c2ccc([N+](=O)[O-])cc2)CC1 | -8 | -3 | 4 | 55 | i | i | nt | nt
COc1ccccc1N1CCN(CCCCNC(=O)c2ccc3ccccc3c2)CC1 | nt | nt | nt | nt | 7.6* | i | 36* | -21*
Cc1cccc(N2Cc3ccc(Br)cc3C2)c1 | 36 | 12 | nt | nt | i | i | nt | nt
Cc1cc([N+](=O)[O-])nn1CC(=O)NNC(=S)Nc1ccc([N+](=O)[O-])cc1 | -5 | -3 | nt | 58 | i | i | nt | nt
COC(=O)[C@@]1(Cc2ccc(OC)cc2)[C@H]2c3cc(C(=O)N(C)C)n(CCSCCO)c3C[C@H]2CN1C(=O)c1ccccc1 | nt | nt | -13 | -9 | i | i | nt | nt
CC1(C)CC(=O)N(c2ccc(Cl)cc2Cl)C(=O)C1 | -4 | -3 | nt | nt | i | i | nt | nt
CNc1nc2c(C)cccn2c(=O)c1C=NCc1ccccc1 | 11 | -4 | -4 | -12 | i | i | nt | nt
